Folding enthalpy and Tm data for 36 sequences are collected here from the array DNA melting data of Ke et al. (doi:10.1101/2024.01.08.574731).

The nature of data set [1]: folding enthalpy; higher = less favourable; fluorescence melt of hairpins on a sequencing array, two-state fit. The following applies: sodium 0.088 M. Put shortly:
(§1)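 In 50 mM Na-HEPES pH 8.0 containing 25 mM NaCl, hairpins from the library on a sequenced MiSeq flow cell were imaged for Cy3 fluorescence at 2.5 °C steps up to 60 °C, with Cy3 and quencher oligos annealed. After normalisation to pre-quench Cy3 and to control constructs, two-state fits with bootstrapping gave melting temperature and folding enthalpy. Four replicates were combined by inverse-variance weighting, and fitted temperatures were shifted up by 9.35 °C to match UV melts.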

Data set [2] in a line: melting temperature; fluorescence melt of hairpins on a sequencing array, two-state fit, raised by 9.35 °C to match UV melts. The following applies: sodium 0.088 M. The method, boiled down: as §1

Take GGGGCCGAAAGGCTGCCC ((((((....)))..))): in data set [1], the folding enthalpy is -14.2 kcal/mol. In data set [2], the Tm was determined as 46.4 °C.

For GGGGCTGGAAACGGTCCC (((.(.(....).).))), the folding enthalpy in data set [1] was -33 kcal/mol. Further, the Tm in data set [2] worked out at 49.6 °C.

GGGGGAGGAAACCCCCCC (((((.(....).))))): the folding enthalpy in data set [1] was -20.1 kcal/mol. For the same sequence, in data set [2], the Tm amounted to 55.1 °C.

In the case of GGGGGCGAAAGCCAGCCC ((((((....)))..))), the folding enthalpy in data set [1] is -14.1 kcal/mol. In addition, the Tm in data set [2] was 51.8 °C.

Take GGGGGCGAAAGCCATCCC ((((((....)))..))): the folding enthalpy in data set [1] is -13.5 kcal/mol. Further, the Tm in data set [2] turned out to be 51.5 °C.

For GGGGGCGGAAACGTCCCC ((((.((....)).)))), the folding enthalpy in data set [1] is -22.5 kcal/mol. The Tm in data set [2] turned out to be 67.4 °C.

Regarding GGGGGTGGAAACACCTCC ((.((((....)))).)), the folding enthalpy in data set [1] is -29.1 kcal/mol. The Tm in data set [2] worked out at 54.9 °C.

For the sequence GGGGTACGAAAGTATCCC (((.(((....))).))), the folding enthalpy in data set [1] is -33.5 kcal/mol. In data set [2], the Tm stood at 58 °C.

Consider GGGGTAGGAAACTGCTCC ((.(.((....)).).)), for which, in data set [1], the folding enthalpy is -29.9 kcal/mol. For the same sequence, the Tm in data set [2] was found to be 35.9 °C.

GGGGTCGAAAGACACCC ((((((....))).))): in data set [1], the folding enthalpy was -18.2 kcal/mol. The Tm in data set [2] was determined as 63.1 °C.

Turning to GGGGTCGAAAGACTCCC ((((((....))).))), the folding enthalpy in data set [1] was -30.9 kcal/mol. Also, in data set [2], the Tm came to 57 °C.

As for GGGGTCGGAAACGACCTC (.(((((....))))).), the folding enthalpy in data set [1] was -14.1 kcal/mol. For the same sequence, the Tm in data set [2] turned out to be 61.4 °C.

In the case of GGGGTGACGAAAGTCCCC (((..(((....)))))), in data set [1], the folding enthalpy was -31.8 kcal/mol. Further, the Tm in data set [2] amounted to 56 °C.

GGGGTGGGAAACCGCCCC ((((.((....)).)))): in data set [1], the folding enthalpy was -38.1 kcal/mol. Besides, the Tm in data set [2] amounted to 65.9 °C.

On to GGGGTTACGAAAGTACCC (((..(((....)))))), for which, in data set [1], the folding enthalpy is -22.8 kcal/mol. The Tm in data set [2] came to 51.4 °C.

In the case of GGGTAAGGAAACCTACCC (((((.(....).))))), the folding enthalpy in data set [1] is -30.6 kcal/mol. Also, the Tm in data set [2] worked out at 42.9 °C.

GGGTACACGAAAGTGCCC (((..(((....)))))): in data set [1], the folding enthalpy was -21.2 kcal/mol. In addition, in data set [2], the Tm amounted to 48 °C.

Turning to GGGTACGAAAGTAAACCC ((((((....)))..))), in data set [1], the folding enthalpy was -28.4 kcal/mol. In addition, the Tm in data set [2] amounted to 47.3 °C.

On to GGGTACGAAAGTACGCCC ((((((....)))..))), for which, in data set [1], the folding enthalpy is -13.3 kcal/mol. Moreover, the Tm in data set [2] worked out at 46.1 °C.

Consider GGGTACGAAAGTAGCCC ((((((....))).))), for which the folding enthalpy in data set [1] was -26.3 kcal/mol. Also, the Tm in data set [2] amounted to 56.2 °C.

For GGGTACGAAAGTAGGCCC ((((((....)))..))), the folding enthalpy in data set [1] was -20.1 kcal/mol. Moreover, the Tm in data set [2] was found to be 38.6 °C.

For the sequence GGGTACGAAAGTATCCC ((((((....))).))), the folding enthalpy in data set [1] is -37.3 kcal/mol. Besides, in data set [2], the Tm worked out at 51.8 °C.

On to GGGTACGCGAAAGCGCCC (((..(((....)))))), for which the folding enthalpy in data set [1] was -16.3 kcal/mol. Moreover, in data set [2], the Tm was found to be 47.2 °C.

As to GGGTACGGAAACGTGCCC (((.(((....))).))), in data set [1], the folding enthalpy is -53.5 kcal/mol. The Tm in data set [2] was 60.1 °C.

Turning to GGGTACGGAAACGTGTCC ((..(((....)))..)), the folding enthalpy in data set [1] was -24.8 kcal/mol. Also, the Tm in data set [2] is 40.6 °C.

On to GGGTAGCGAAAGCTCCCC (((.(((....))).))), for which, in data set [1], the folding enthalpy was -28 kcal/mol. For the same sequence, the Tm in data set [2] amounted to 55.1 °C.

Consider GGGTAGGAAACTACCC ((((((....)))))), for which, in data set [1], the folding enthalpy is -29.6 kcal/mol. In addition, in data set [2], the Tm was determined as 58.8 °C.

As to GGGTATACGAAAGTACCC (((..(((....)))))), the folding enthalpy in data set [1] is -24.4 kcal/mol. Also, the Tm in data set [2] was determined as 45.6 °C.

Take GGGTATCGAAAGATTCCC (((.(((....))).))): the folding enthalpy in data set [1] was -30.6 kcal/mol. The Tm in data set [2] worked out at 48.8 °C.

Regarding GGGTATTCGAAAGAACCC (((..(((....)))))), the folding enthalpy in data set [1] is -22 kcal/mol. Also, the Tm in data set [2] is 34.5 °C.

GGGTCAGGAAACTGATCC ((.((((....)))).)): in data set [1], the folding enthalpy was -38.9 kcal/mol. In addition, in data set [2], the Tm worked out at 51.9 °C.

With GGGTCAGGAAACTGGCCC (((.(((....))).))), in data set [1], the folding enthalpy is -41.8 kcal/mol. The Tm in data set [2] is 60.4 °C.

On to GGGTCAGGAAACTGGCTC (.(.(((....))).).), for which, in data set [1], the folding enthalpy was -24.5 kcal/mol. For the same sequence, in data set [2], the Tm turned out to be 39.8 °C.

Take GGGTCCCGAAAGGGCCCC (((.(((....))).))): in data set [1], the folding enthalpy is -17.9 kcal/mol. For the same sequence, in data set [2], the Tm is 67.2 °C.

With GGGTCCGAAAGGAGACCC ((((((....)))..))), the folding enthalpy in data set [1] was -22 kcal/mol. Moreover, the Tm in data set [2] amounted to 53.1 °C.

Consider GGGTCCGAAAGGATACCC ((((((....)))..))), for which the folding enthalpy in data set [1] is -20.1 kcal/mol. Moreover, the Tm in data set [2] came out at 50 °C.
